Measurements: ChEMBL document CHEMBL1649277, “Inhibition of herpesvirus replication by 5-substituted 4'-thiopyrimidine nucleosides” (Antimicrob Agents Chemother, 2009)
Active and inactive are the calls of the source. The calls are words filed in the database; no cut-off is given here.

Experiments:
[1] = Selectivity index, ratio of CC50 for HFF to EC50 for HSV2 MS infected in HFF
Human betaherpesvirus 5 [2] = assay: Antiviral activity against human cytomegalovirus AD169 infected in HFF after 8 to 10 days by plaque reduction assay; assay type: functional, organism-based; conditions: Human betaherpesvirus 5, AD169
Procedure, shortened: (§1)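 Plaque reduction on confluent HFF monolayers in triplicate wells: 1 h adsorption, then six serial compound dilutions (top 100 μM) in MEM with 2% FBS, no immunoglobulin. Incubation was 8 days for HCMV and 10 days for VZV. Plaques were stained with 0.017% neutral red in PBS and counted microscopically. EC50 was interpolated at 50% plaque reduction.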

Human alphaherpesvirus 3 = assay: Antiviral activity against VZV Ellan infected in HFF after 8 to 10 days by plaque reduction assay; assay type: functional, organism-based; conditions: Human alphaherpesvirus 3, Ellan; procedure, shortened: as §1
Human gammaherpesvirus 4 = assay: Antiviral activity against Epstein-Barr virus infected in human Akata cells after 72 hrs; assay type: functional, organism-based; conditions: human gammaherpesvirus 4, Akata
Procedure, shortened: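 Akata cells were kept in RPMI 1640 with 10% FBS. Compound ranged 100 to 0.032 μM. Latent cells were induced to lytic infection with 50 μg/ml goat anti-human IgG, and 4 × 10^4 cells were added per well. After 72 h, DNA was alkali/NaCl-denatured, blotted to nylon membrane, and viral DNA quantified by digoxigenin-probe hybridization with anti-hapten antibody detection.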

[3] = Selectivity index, ratio of CC50 for HFF to EC50 for human cytomegalovirus AD169 infected in HFF
[4] = Selectivity index, ratio of CC50 for HFF to EC50 for VZV Ellan infected in HFF
[5] = Selectivity index, ratio of CC50 for human HSB2 cells to EC50 for Human herpesvirus 6 GS infected in human HSB2 cells; assay type: toxicity, cell-based; conditions: read-out: Ratio CC50/EC50
[6] = Selectivity index, ratio of CC50 for human BCBL1 cells to EC50 for Human herpesvirus 8 infected in human BCBL1 cells; assay type: toxicity, cell-based; conditions: read-out: Ratio CC50/EC50
Human alphaherpesvirus 1 [7] = assay: Antiviral activity against HSV1 PAA5 harboring polymerase R842S mutant gene infected in HFF after 3 days by plaque reduction assay; assay type: functional, organism-based; conditions: Human alphaherpesvirus 1, PAA5, 72 h
Procedure, shortened: (§2)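 Confluent HFF monolayers (passage <10) were infected in triplicate wells at 20–30 plaques per well, with 1 h adsorption and rocking every 15 min. Six serial dilutions (top 100 μM) were made in MEM with 2% FBS and pooled human immunoglobulin. Cells were incubated 3 days and stained with crystal violet. Plaques were counted, and EC50 was interpolated from plaque reduction.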

Human alphaherpesvirus 1 [8] = assay: Antiviral activity against HSV1 B-2006 harboring frameshift mutation at Q185 in TK infected in HFF after 3 days by plaque reduction assay; assay type: functional, organism-based; conditions: Human alphaherpesvirus 1, B-2006, 72 h; procedure, shortened: as §2
Human betaherpesvirus 5 [9] = assay: Antiviral activity against human cytomegalovirus RC314 harboring UL97 K355M mutant gene infected in HFF after 8 to 10 days by plaque reduction assay; assay type: functional, organism-based; conditions: Human betaherpesvirus 5, RC314
Procedure, shortened: (§3)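 Plaque reduction in confluent HFF with six serial dilutions (top 100 μM) and no immunoglobulin added. Virus was adsorbed 1 h on triplicate wells. Cells were incubated 8 days, stained with 0.017% neutral red in PBS, and plaques counted. EC50 is the concentration reducing plaque number by 50%.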

Human betaherpesvirus 5 [10] = assay: Antiviral activity against human cytomegalovirus C8914-6 harboring UL97 I244V, L595F and UL54 L501F mutant gene infected in HFF after 8 to 10 days by plaque reduction assay; assay type: functional, organism-based; conditions: Human betaherpesvirus 5, C8914-6; procedure, shortened: as §3
Human betaherpesvirus 5 [11] = assay: Antiviral activity against human cytomegalovirus 1117 harboring UL54 K513N mutant gene infected in HFF after 8 to 10 days by plaque reduction assay; assay type: functional, organism-based; conditions: Human betaherpesvirus 5, 1117; procedure, shortened: as §3
Human betaherpesvirus 5 [12] = assay: Antiviral activity against human cytomegalovirus VR4955 harboring UL54 T700A mutant gene infected in HFF after 8 to 10 days by plaque reduction assay; assay type: functional, organism-based; conditions: Human betaherpesvirus 5, VR4955; procedure, shortened: as §3
Human betaherpesvirus 5 [13] = assay: Antiviral activity against human cytomegalovirus PFAB300 harboring UL54 L724V mutant gene infected in HFF after 8 to 10 days by plaque reduction assay; assay type: functional, organism-based; conditions: Human betaherpesvirus 5, PFAB300; procedure, shortened: as §3
Human alphaherpesvirus 2 [14] = assay: Antiviral activity against 4'-thioIDU-resistant HSV2 infected in HFF after 3 days by plaque reduction assay; assay type: functional, organism-based; conditions: Human alphaherpesvirus 2, 72 h; procedure, shortened: as §2
Human alphaherpesvirus 2 [15] = assay: Selectivity ratio of EC50 for 4'-thioIDU-resistant HSV2 infected in HFF to EC50 for HSV2 MS infected in HFF; assay type: functional
Human alphaherpesvirus 2 [16] = assay: Antiviral activity against HSV2 harboring frameshift mutation in TK infected in HFF after 3 days by plaque reduction assay; assay type: functional, organism-based; conditions: Human alphaherpesvirus 2, 72 h; procedure, shortened: as §2
Human alphaherpesvirus 2 [17] = assay: Antiviral activity against HSV2 infected in BALB/c mouse assessed mean time to virus-induced death at 30 mg/kg, po BID administered 24 hrs post infection; assay type: functional
Human alphaherpesvirus 2 [18] = assay: Antiviral activity against HSV2 infected in BALB/c mouse assessed mean time to virus-induced death at 10 mg/kg, po BID administered 24 hrs post infection; assay type: functional
Human alphaherpesvirus 2 [19] = assay: Antiviral activity against HSV2 infected in BALB/c mouse assessed as virus-induced mortality rate at […], po BID administered 24 hrs post infection; assay type: functional
Human alphaherpesvirus 2 [20] = assay: Antiviral activity against HSV2 infected in BALB/c mouse assessed mean time to virus-induced death at […], po BID administered 24 hrs post infection; assay type: functional
Human alphaherpesvirus 2 [21] = assay: Antiviral activity against HSV2 infected in BALB/c mouse assessed as virus-induced mortality rate at 30 mg/kg, po BID administered 48 hrs post infection; assay type: functional
Human alphaherpesvirus 2 [22] = assay: Antiviral activity against HSV2 infected in BALB/c mouse assessed as virus-induced mortality rate at 10 mg/kg, po BID administered 48 hrs post infection; assay type: functional
Human alphaherpesvirus 2 [23] = assay: Antiviral activity against HSV2 infected in BALB/c mouse assessed mean time to virus-induced death at 30 mg/kg, po BID administered 48 hrs post infection; assay type: functional
Human alphaherpesvirus 2 [24] = assay: Antiviral activity against HSV2 infected in BALB/c mouse assessed mean time to virus-induced death at […], po BID administered 48 hrs post infection; assay type: functional
Human alphaherpesvirus 2 [25] = assay: Antiviral activity against HSV2 infected in BALB/c mouse assessed as virus-induced mortality rate at […], po BID administered 72 hrs post infection; assay type: functional
Human alphaherpesvirus 2 [26] = assay: Antiviral activity against HSV2 infected in BALB/c mouse assessed mean time to virus-induced death at 30 mg/kg, po BID administered 72 hrs post infection; assay type: functional
Human alphaherpesvirus 2 [27] = assay: Antiviral activity against HSV2 infected in BALB/c mouse assessed mean time to virus-induced death at 10 mg/kg, po BID administered 72 hrs post infection; assay type: functional
Human alphaherpesvirus 2 [28] = assay: Antiviral activity against HSV2 infected in BALB/c mouse assessed mean time to virus-induced death at […], po BID administered 72 hrs post infection; assay type: functional
Human alphaherpesvirus 2 [29] = assay: Antiviral activity against 4'-thioIDU-resistant HSV2 infected in HFF assessed as inhibition of viral DNA synthesis-associated incorporation in DNA by immunofluorescence assay; assay type: functional, organism-based
Procedure, shortened: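 HFF on coverslips were infected with HSV-2 MS or the resistant isolate (MOI 0.2 PFU/cell) for 48 h. Cells were pulsed with BrdUrd or 10 μM test compound for 30 min before fixation. Incorporation was detected with a cross-reacting anti-BrdUrd monoclonal antibody, infected cells with anti-155-kDa nucleocapsid antibody, and nuclei with DAPI.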

O=c1[nH]c(=O)n([C@H]2C[C@H](O)[C@@H](CO)S2)cc1I
Ratio CC50/EC50 [1]: > 140 | EC50 (Human betaherpesvirus 5 [2]): 5.85 µM | EC50 (Human alphaherpesvirus 3): 2000 nM | EC50 (Human gammaherpesvirus 4): > 160 nM | Ratio CC50/EC50 [3]: >17 | Ratio CC50/EC50 [4]: 35 | selectivity ratio [5]: 1 | selectivity ratio [6]: < 3.6 | EC50 (Human alphaherpesvirus 1 [7]): 28 µM | EC50 (Human alphaherpesvirus 1 [8]): > 444 µM | EC50 (Human betaherpesvirus 5 [9]): 6.5 µM | EC50 (Human betaherpesvirus 5 [10]): 43 µM | EC50 (Human betaherpesvirus 5 [11]): 4.4 µM | EC50 (Human betaherpesvirus 5 [12]): 8 µM | EC50 (Human betaherpesvirus 5 [13]): 25 µM | EC50 (Human alphaherpesvirus 2 [14]): 57 µM | Ratio EC50 (Human alphaherpesvirus 2 [15]): 108 | EC50 (Human alphaherpesvirus 2 [16]): 77 µM | Time (Human alphaherpesvirus 2 [17]): 12.1 days | Time (Human alphaherpesvirus 2 [18]): 9.8 days | Activity (Human alphaherpesvirus 2 [19]): 100% | Time (Human alphaherpesvirus 2 [20]): 8.2 days | Activity (Human alphaherpesvirus 2 [21]): 100% | Activity (Human alphaherpesvirus 2 [22]): 73% | Time (Human alphaherpesvirus 2 [23]): 12.8 days | Time (Human alphaherpesvirus 2 [24]): 9.4 days | Activity (Human alphaherpesvirus 2 [25]): 100% | Time (Human alphaherpesvirus 2 [26]): 11.7 days | Time (Human alphaherpesvirus 2 [27]): 10.7 days | Time (Human alphaherpesvirus 2 [28]): 10 days | inhibition (Human alphaherpesvirus 2 [29]): inactive
